# NPY-Y1 antag = antagonists of human neuropeptide Y receptor Y1. HEK293-CNG Y1 cells, membrane potential fluorescence; NPY at EC95, then isoproterenol. inhibition, % at 3.6 µM. P25929. 1% of 200,000 active;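 active means inhibition above the campaign mean inhibition of all tested compounds plus 3 SD, cut at about 20% in these data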;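 further: 0% = DMSO wells given NPY plus isoproterenol and 100% = isoproterenol alone without NPY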
#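 Material: HEK293 cells co-expressing NPY Y1 receptor and cyclic-nucleotide gated channel. Timing: compound incubation 1 h at room temperature, readout 45 min post-stimulation. Signal: fluorescence, membrane potential probe.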
# NPY-Y1 PAM-ag = potentiates or activates human NPY-Y1 receptor | AID 1304 | 0.37% of 220,000 active | NPY-Y1 expressing cells, potentiator/agonist activation | activation, % at 3.6 µM; in the data active means activation above about 33%, passing the limit was not always enough;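 further: cells stimulated with NPY at EC10 then isoproterenol at EC100; 0% = low agonist plus stimulus and 100% = saturating agonist plus stimulus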
# WT yeast gro inh = growth inhibition of WT yeast, mitochondrial fusion screen. mitochondrial fusion phenotypic screen, WT strain. inhibition, % at 10 µM. 2.1% of 190,000 active; in the data active means inhibition above about 58%; tested in S. cerevisiae
# NPY-Y2 antag = antagonists of human neuropeptide Y receptor Y2; inhibition, % at 2.7 µM; AID 793; 0.99% of 140,000 active; NPY-Y2 expressing cells, antagonist mode; P49146; in the data active means inhibition above about 17%;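 further: 0% = vehicle with agonist challenge and 100% = reference antagonist with challenge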
# Target sequence (P49146 whole entry, looked up): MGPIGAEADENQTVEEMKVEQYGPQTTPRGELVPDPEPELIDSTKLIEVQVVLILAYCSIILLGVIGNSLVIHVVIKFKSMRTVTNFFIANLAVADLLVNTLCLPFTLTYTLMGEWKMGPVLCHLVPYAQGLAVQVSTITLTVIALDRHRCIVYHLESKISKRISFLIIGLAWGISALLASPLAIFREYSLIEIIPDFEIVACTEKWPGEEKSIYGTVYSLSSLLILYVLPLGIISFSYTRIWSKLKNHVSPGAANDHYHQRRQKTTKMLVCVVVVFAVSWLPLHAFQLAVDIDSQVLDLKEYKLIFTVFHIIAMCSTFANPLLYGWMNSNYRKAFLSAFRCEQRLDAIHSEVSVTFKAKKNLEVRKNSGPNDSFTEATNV
# NPY-Y2 PAM-ag = potentiates or activates human NPY-Y2 receptor. cells expressing NPY-Y2, potentiator/agonist read-out. activation, % at 3.6 µM. 0.45% of 220,000 active; in the data active means activation above about 27%;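 further: cells stimulated with NPY near EC25 plus isoproterenol at EC100; 0% = vehicle plus submaximal agonist and 100% = vehicle plus saturating agonist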
# RAM inhibit = blocks the yeast RAM network. S. cerevisiae dse1pr::URA3 reporter, 5-FOA growth OD615, 2 d; analog-sensitive cbk1-as2 kinase mutant strain. inhibition, % at 50 µM. 1.8% of 190,000 active. AID 868;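 active means inhibition above a set limit, 3 SD over mean compound inhibition, cut at about 8.4% in these data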;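 further: 0% = DMSO-only wells with no growth and 100% = 10 µM 1-NA-PP1 full growth; inhibition rescues growth on 5-FOA so higher OD means more RAM inhibition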
# * hit, by the source's call; / = not tested or not shown; ! = a repeat was not active. Sampled rows, rich in hits. Any-hit rate of the full collection: about 4.9%.
SMILES,NPY-Y1 antag,NPY-Y1 PAM-ag,WT yeast gro inh,NPY-Y2 antag,NPY-Y2 PAM-ag,RAM inhibit
COc1cccc(NC(=O)COC(=O)/C=C/c2ccc(Cl)cc2Cl)c1,5.3,-18.2,5.8,11.4,-0.6,7.0
COc1ccc(OCCC(=O)NC2=NCCS2)cc1,2.7,-2.7,-9.5,1.5,4.0,0.5
Cc1ccc(-c2noc(CSc3nnc(Cc4ccccc4)n3-c3ccc(Cl)cc3)n2)cc1,21.0*,-37.1,52.7,24.7*,-35.0,8.5*
O=C(C1CC1(c1ccccc1)c1ccccc1)N1CCOCC1 (configuration not stated),1.1,7.4,12.6,5.5,-7.5,2.2
COc1ccc(CCN(C(=S)Nc2ccccc2)C2CC(=O)N(c3ccccc3)C2=O)cc1 (configuration not stated),-1.9,37.1,6.2,-3.6,37.0*,3.3
COC(=O)CNC(c1ccccc1)c1cc(Br)ccc1NC(C)=O (configuration not stated),20.1*,-15.2,-2.8,/,-7.6,0.8
CCN1C(c2ccccc2)C(C)C(=O)C(C)C1c1ccccc1 (configuration not stated),14.4,-31.0,80.8*,8.7,2.4,0.0
CC1(CC(=O)N/N=C/c2ccc(OCc3ccc(Cl)cc3Cl)cc2)OCCCO1,3.8,-18.6,77.3*,8.7,4.7,0.0
COc1ccc(CNC(=O)C2CC(=O)N(c3ccc(OCC(=O)N4C(C)CCCC4C)cc3)C2)cc1 (configuration not stated),-2.9,-1.3,64.5*,-0.6,-2.7,2.4
COc1ccc(S(=O)(=O)N2CC3CCCN3c3cc(C(F)(F)F)ccc32)cc1 (configuration not stated),1.2,9.7,74.8*,1.2,10.8,3.5
CC(C)NC(=O)c1onc(CSc2ccccc2)c1C(=O)O,7.8,-33.2,6.1,5.3,-8.8,-0.6
CCCCN(C)CCCNC(=O)c1cn(CC)c2ccc(S(=O)(=O)N3CCc4ccccc4C3)cc2c1=O,20.1,-29.7,3.5,/,-22.2,-0.9
Cc1cc(C)cc(N(CC(=O)NCC2CCCO2)C(=O)CCC(=O)Nc2cc(C)on2)c1 (configuration not stated),-1.9,-8.4,99.0*,0.6,7.7,1.9
O=C(NCc1cccs1)C1CC(c2ccc(F)cc2)=NO1 (configuration not stated),2.0,1.0,10.9,/,3.3,3.3
COc1ccc(CCNc2ccc(S(=O)(=O)N3CCCC3)cc2[N+](=O)[O-])cc1,13.9,3.8,15.4,5.5,-8.2,10.9*
CCC(C)NC(=O)Nc1ccc(F)c(Cl)c1 (configuration not stated),1.6,-8.2,-11.3,/,-3.7,-0.3
CCOC(=O)c1cnc(-n2nc(C)cc2C)nc1NCc1ccccc1,5.4,-50.7,64.6*,10.7,-42.1,2.5
CCC(C)Sc1nc2c(c(=O)n1C)SC(C)C2 (configuration not stated),4.4,3.2,61.4*,7.8,-15.9,-0.5
Cc1[nH]c2ccccc2c1C(=O)CSc1nncn1C,2.8,-27.3,-15.2,1.5,-11.4,0.1
CC(C)C(=O)Nc1cccc(C(=O)Nc2ccccc2C(=O)O)c1,6.5,-3.4,23.3,1.1,-2.8,1.5
Cc1ccc(CNC(=O)CCn2c(=O)oc3ccccc32)cc1,/,3.2,/,/,-0.1,/
C=C(C)CNC(=S)N/N=C1\CCCCc2ccccc21,2.0,-36.4,64.9*,9.3,-17.4,1.6
CCOc1ccc(-c2[nH]ncc2-c2ccc(OC)c(OC)c2)c(O)c1,-1.4,6.8,2.9,1.9,1.2,0.3
COC(=O)c1cc2occc2n1Cc1nc(-c2cccc(Cl)c2)oc1C,-3.1,10.1,9.5,8.6,-0.9,11.3*
CCOC(=O)C1=NN(c2ccccc2C)C2=NC(C)=C(C(=O)OC)C(c3cccs3)N12 (configuration not stated),7.7,-26.2,27.4,8.0,-3.5,1.9
SMILES,NPY-Y1 antag,NPY-Y1 PAM-ag,WT yeast gro inh,NPY-Y2 antag,NPY-Y2 PAM-ag,RAM inhibit
Cc1cc(=O)[nH]c(N/N=C/c2c(C)nn(-c3ccc(F)cc3)c2Cl)n1,-1.3,-11.1,-14.8,/,-2.2,0.0
O=C(c1ccc(Cl)cc1)N1CCC(O)(CSc2ccc(Cl)cc2Cl)CC1,4.2,2.0,70.6*,1.5,-16.3,3.0
CCC(C)NC(=O)Nc1ccc2c(c1)N(C)C(=O)c1ccccc1S2 (configuration not stated),4.1,9.6,8.0,2.0,-4.6,1.9
CCOC(=O)c1ccc(NC(=O)CSc2nnc(CCc3ccc(C)o3)n2-c2ccccc2)cc1,-8.6,12.4,13.5,-1.2,0.6,2.8
O=C1c2ccc(Oc3ccc4c(c3)C(=O)N(CCCCO)C4=O)cc2C(=O)N1CCCCO,-3.3,1.0,-26.2,0.9,-26.3,6.6
Cc1ccc(S(=O)(=O)N(C)C)cc1NC(=O)COC(=O)/C=C/c1ccc2c(c1)OCO2,12.3,-17.8,3.2,/,-20.6,9.3*
COc1ccc(-c2c(C)n([O-])c(C)c(C)[n+]2=O)cc1OC,2.6,-8.3,6.0,3.0,-9.8,1.6
CC(/C=C1\SC(=S)N(CC(=O)N2CCN(c3ccccc3)CC2)C1=O)=C\c1ccccc1,6.4,-1.0,-1.8,3.8,-4.0,9.8*
O=c1oc(Nc2cccc(F)c2)nc2ccccc12,3.1,12.2,77.9*,2.2,-10.6,2.5
Cn1cnnc1SCC(=O)Nc1ccc(Cl)cn1,-12.3,73.5*,-19.4,/,70.9*,3.3
O=C(CSc1nc2c(sc3ccccc32)c(=O)n1CCCN1CCCC1)NCc1ccccc1,19.8,-41.0,0.0,/,-29.9,2.2
CN(Cc1ccccc1)S(=O)(=O)c1ccc2[nH]cc(C(=O)NCC3CCCO3)c(=O)c2c1 (configuration not stated),-5.3,0.0,-13.1,2.1,3.5,8.7*
CN1/C(=C/c2cc[n+](C)c3ccccc23)C=Cc2ccccc21,5.0,-13.3,91.0*,/,-1.7,0.0
Cc1ccc(CNC(=O)c2cncc(Br)c2)cc1,3.2,-2.5,41.6,/,-13.5,3.0
COc1ccccc1/C=C/C(=O)c1ccc(Cl)cc1,14.5,-3.4,22.0,4.6,-16.0,0.5
C=CCn1c(=O)/c(=C/c2ccc(O)cc2)s/c1=C(/C#N)c1nnc2n1CCCCC2,2.9,-14.3,-18.4,3.0,-8.7,3.7
CCOc1ccccc1NC(=O)C(OC(=O)c1ccc(N(C)C)cc1)c1ccccc1 (configuration not stated),2.5,-18.3,2.8,1.8,16.6,3.8
COc1ccc(-c2nnc(SCc3ccccc3F)o2)cc1OC,15.3,-35.0,6.0,8.7,-10.4,6.1
CCOc1ccc(C(=O)Nc2cc(C)on2)cc1OCC,-0.6,-9.6,-3.2,-0.5,5.3,2.1
Cc1ccc(-c2ccc(/C=N/NC(N)=S)o2)cc1,/,-4.8,/,/,-8.2,/
CC(=O)c1cccc(S(=O)(=O)N2CCCC(c3nc(-c4ccc(C)o4)no3)C2)c1 (configuration not stated),2.3,-23.8,-10.4,-1.1,-9.3,9.3*
CN(CC(=O)Nc1ccccc1Cl)C(=O)CSc1ncc(C(F)(F)F)cc1Cl,-0.2,-1.1,5.9,4.9,4.6,3.6
O=C(Nn1c(Cc2ccccc2)nc2ccccc2c1=O)c1c(O)c2cccc3c2n(c1=O)CCC3,-2.1,-0.6,68.3*,/,10.7,3.3
Cc1nc(SCCC(=O)O)c2ccccc2n1,7.5,-16.5,-13.0,8.2,-20.8,0.3
Cc1ccc(NC(=S)NCCC2=CCCCC2)cc1,-1.1,-5.9,68.3*,/,1.8,1.8
